Experimental data from ChEMBL document CHEMBL3045713, “The fungicidal terpenoids and essential oil from Litsea cubeba in Tibet” (Molecules, 2010).

What was measured:
Type in all cases: functional
Fusarium graminearum [1] = assay: Fungicidal activity against Fusarium graminearum assessed as inhibition of mycelium growth at 272 uM at 25 +/- 0.5 degC
Method in brief: (§1)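 Mycelium growth rate test. Test sample dissolved in acetone and mixed into potato dextrose agar at the stated concentration, then fungal mycelial cakes were placed on the plates. Acetone served as blank and carbendazim as positive control. Plates were incubated at 25 ± 0.5 °C until the blank grew completely. Colony diameters were then measured, and inhibitory ratio was calculated against the blank mean. Three replicates were run.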

Alternaria mali [2] = assay: Fungicidal activity against Alternaria mali assessed as inhibition of mycelium growth at 272 uM at 25 +/- 0.5 degC; method in brief: as §1
Phytophthora infestans [3] = assay: Fungicidal activity against Phytophthora infestans assessed as inhibition of mycelium growth at 272 uM at 25 +/- 0.5 degC; method in brief: as §1
Alternaria alternata [4] = assay: Fungicidal activity against Alternaria alternata assessed as inhibition of mycelium growth at 272 uM at 25 +/- 0.5 degC; method in brief: as §1
Botrytis cinerea [5] = assay: Fungicidal activity against Botryotinia fuckeliana assessed as inhibition of mycelium growth at 272 uM at 25 +/- 0.5 degC; method in brief: as §1
Sclerotinia sclerotiorum [6] = assay: Fungicidal activity against Sclerotinia sclerotiorum assessed as inhibition of mycelium growth at 272 uM at 25 +/- 0.5 degC; method in brief: as §1
Fusarium verticillioides [7] = assay: Fungicidal activity against Fusarium verticillioides assessed as inhibition of mycelium growth at 272 uM at 25 +/- 0.5 degC; method in brief: as §1
[8] = test system: Colletotrichum lindemuthianum; assay: Fungicidal activity against Colletotrichum lindemuthianum assessed as inhibition of mycelium growth at 272 uM at 25 +/- 0.5 degC; method in brief: as §1
Verticillium dahliae = assay: Fungicidal activity against Verticillium dahliae assessed as inhibition of mycelium growth at 272 uM at 25 +/- 0.5 degC; method in brief: as §1
Thanatephorus cucumeris [9] = assay: Fungicidal activity against Thanatephorus cucumeris assessed as inhibition of mycelium growth at 272 uM at 25 +/- 0.5 degC; method in brief: as §1
[10] = test system: Colletotrichum gloeosporioides; assay: Fungicidal activity against Colletotrichum gloeosporioides assessed as inhibition of mycelium growth at 272 uM at 25 +/- 0.5 degC; method in brief: as §1
Fusarium oxysporum [11] = assay: Fungicidal activity against Fusarium oxysporum assessed as inhibition of mycelium growth at 272 uM at 25 +/- 0.5 degC; method in brief: as §1
Pseudocercospora musae [12] = assay: Fungicidal activity against Pseudocercospora musae assessed as inhibition of mycelium growth at 272 uM at 25 +/- 0.5 degC; method in brief: as §1
Phytophthora infestans [13] = assay: Fungicidal activity against Phytophthora infestans assessed as inhibition of mycelium growth at 52 uM at 25 +/- 0.5 degC; method in brief: as §1
Fusarium graminearum [14] = assay: Fungicidal activity against Fusarium graminearum assessed as inhibition of mycelium growth at 52 uM at 25 +/- 0.5 degC; method in brief: as §1
Sclerotinia sclerotiorum [15] = assay: Fungicidal activity against Sclerotinia sclerotiorum assessed as inhibition of mycelium growth at 52 uM at 25 +/- 0.5 degC; method in brief: as §1
Thanatephorus cucumeris [16] = assay: Fungicidal activity against Thanatephorus cucumeris assessed as inhibition of mycelium growth at 52 uM at 25 +/- 0.5 degC; method in brief: as §1
Fusarium verticillioides [17] = assay: Fungicidal activity against Fusarium verticillioides assessed as inhibition of mycelium growth at 52 uM at 25 +/- 0.5 degC; method in brief: as §1
Fusarium oxysporum [18] = assay: Fungicidal activity against Fusarium oxysporum assessed as inhibition of mycelium growth at 52 uM at 25 +/- 0.5 degC; method in brief: as §1
Alternaria mali [19] = assay: Fungicidal activity against Alternaria mali assessed as inhibition of mycelium growth at 52 uM at 25 +/- 0.5 degC; method in brief: as §1
[20] = test system: Colletotrichum gloeosporioides; assay: Fungicidal activity against Colletotrichum gloeosporioides assessed as inhibition of mycelium growth at 52 uM at 25 +/- 0.5 degC; method in brief: as §1
Botrytis cinerea [21] = assay: Fungicidal activity against Botryotinia fuckeliana assessed as inhibition of mycelium growth at 52 uM at 25 +/- 0.5 degC; method in brief: as §1
[22] = test system: Colletotrichum gloeosporioides; assay: Fungicidal activity against Colletotrichum gloeosporioides assessed as inhibition of mycelium growth at 588 uM at 25 +/- 0.5 degC; method in brief: as §1
Sclerotinia sclerotiorum [23] = assay: Fungicidal activity against Sclerotinia sclerotiorum assessed as inhibition of mycelium growth at 588 uM at 25 +/- 0.5 degC; method in brief: as §1
Fusarium oxysporum [24] = assay: Fungicidal activity against Fusarium oxysporum assessed as inhibition of mycelium growth at 588 uM at 25 +/- 0.5 degC; method in brief: as §1
[25] = test system: Botryosphaeria berengeriana; assay: Fungicidal activity against Botryosphaeria berengeriana assessed as inhibition of mycelium growth at 588 uM at 25 +/- 0.5 degC; method in brief: as §1
Pseudocercospora musae [26] = assay: Fungicidal activity against Pseudocercospora musae assessed as inhibition of mycelium growth at 588 uM at 25 +/- 0.5 degC; method in brief: as §1
Alternaria alternata [27] = assay: Fungicidal activity against Alternaria alternata assessed as inhibition of mycelium growth at 588 uM at 25 +/- 0.5 degC; method in brief: as §1
Thanatephorus cucumeris [28] = assay: Fungicidal activity against Thanatephorus cucumeris assessed as inhibition of mycelium growth at 588 uM at 25 +/- 0.5 degC; method in brief: as §1

CC1=CC(=O)O[C@@H](C(C)(C)O)CC1
inhibition at 272 µM (Fusarium graminearum [1]): 73.8% | inhibition at 272 µM (Alternaria mali [2]): 66% | inhibition at 272 µM (Phytophthora infestans [3]): 66.4% | inhibition at 272 µM (Alternaria alternata [4]): 70.9% | inhibition at 272 µM (Botrytis cinerea [5]): 72% | inhibition at 272 µM (Sclerotinia sclerotiorum [6]): 81.8% | inhibition at 272 µM (Fusarium verticillioides [7]): 55.6% | inhibition at 272 µM [8]: 62.3% | inhibition at 272 µM (Verticillium dahliae): 66.6% | inhibition at 272 µM (Thanatephorus cucumeris [9]): 80.2% | inhibition at 272 µM [10]: 71.1% | inhibition at 272 µM (Fusarium oxysporum [11]): 53.5% | inhibition at 272 µM (Pseudocercospora musae [12]): 65.5%

COC(=O)Nc1nc2ccccc2[nH]1 [CARBENDAZIM]
inhibition at 52 µM (Phytophthora infestans [13]): 100% | inhibition at 52 µM (Fusarium graminearum [14]): 100% | inhibition at 52 µM (Sclerotinia sclerotiorum [15]): 100% | inhibition at 52 µM (Thanatephorus cucumeris [16]): 100% | inhibition at 52 µM (Fusarium verticillioides [17]): 100% | inhibition at 52 µM (Fusarium oxysporum [18]): 100% | inhibition at 52 µM (Alternaria mali [19]): 100% | inhibition at 52 µM [20]: 100% | inhibition at 52 µM (Botrytis cinerea [21]): 100%

C/C(=C\C=C\C(C)(C)O)C(=O)O [LITSEACUBEBIC ACID]
inhibition at 588 µM [22]: 71.2% | inhibition at 588 µM (Sclerotinia sclerotiorum [23]): 86.7% | inhibition at 588 µM (Fusarium oxysporum [24]): 56.7% | inhibition at 588 µM [25]: 59.2% | inhibition at 588 µM (Pseudocercospora musae [26]): 78.9% | inhibition at 588 µM (Alternaria alternata [27]): 57.8% | inhibition at 588 µM (Thanatephorus cucumeris [28]): 76.8%
